Results as given in ChEMBL document CHEMBL2040727, “Substituted thiazoles VI. Synthesis and antitumor activity of new 2-acetamido- and 2 or 3-propanamido-thiazole analogs” (2012).

What was measured:
Assay type in all cases: functional
K562 = test: Growth inhibition of human K562 cells at 10 uM after 48 hrs by coulter counter analysis; details: K562, 48 h, read-out: GI
How it was run: (§1)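 Single-dose NCI 60-line panel screen of test compounds. Cells grown in RPMI 1640 with 10% FBS. Compounds dissolved in DMSO, then diluted in phosphate buffer saline (final DMSO below 1%). Wells run in duplicate at 6 × 10⁴ cells/ml. Controls held PBS and DMSO at matching dilutions. Incubation 48 h at 37 °C under humidified 5% CO2. Cells diluted tenfold in saline and counted by Coulter counter. Percent growth inhibition taken from mean-graph of treated-cell growth.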

RPMI-8226 = test: Growth inhibition of human RPMI8226 cells at 10 uM after 48 hrs by coulter counter analysis; details: RPMI-8226, 48 h, read-out: GI; how it was run: as §1
HOP-62 = test: Growth inhibition of human HOP62 cells at 10 uM after 48 hrs by coulter counter analysis; details: HOP-62, 48 h, read-out: GI; how it was run: as §1
NCI-H226 = test: Growth inhibition of human NCI-H226 cells at 10 uM after 48 hrs by coulter counter analysis; details: NCI-H226, 48 h, read-out: GI; how it was run: as §1
NCI-H23 = test: Growth inhibition of human NCI-H23 cells at 10 uM after 48 hrs by coulter counter analysis; details: NCI-H23, 48 h, read-out: GI; how it was run: as §1
NCI-H322M = test: Growth inhibition of human NCI-H322M cells at 10 uM after 48 hrs by coulter counter analysis; details: read-out: GI; how it was run: as §1
HCC 2998 = test: Growth inhibition of human HCC2998 cells at 10 uM after 48 hrs by coulter counter analysis; details: HCC 2998, 48 h, read-out: GI; how it was run: as §1
HCT-15 = test: Growth inhibition of human HCT15 cells at 10 uM after 48 hrs by coulter counter analysis; details: HCT-15, 48 h, read-out: GI; how it was run: as §1
HT-29 = test: Growth inhibition of human HT-29 cells at 10 uM after 48 hrs by coulter counter analysis; details: HT-29, 48 h, read-out: GI; how it was run: as §1
SW-620 = test: Growth inhibition of human SW620 cells at 10 uM after 48 hrs by coulter counter analysis; details: SW-620, 48 h, read-out: GI
How it was run: (§2)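 Single-dose screen in the NCI 60 cell line panel. Cells grown in RPMI 1640 with 10% FBS. Compounds dissolved in DMSO and diluted in phosphate buffered saline, final DMSO under 1%. Duplicate wells seeded from culture at 6 × 10⁴ cells/ml. Incubated 48 h at 37 °C, humidified, 5% CO2. Cells diluted tenfold in saline and Coulter-counted. Percent growth inhibition computed against PBS/DMSO controls.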

SF-268 = test: Growth inhibition of human SF268 cells at 10 uM after 48 hrs by coulter counter analysis; details: SF-268, 48 h, read-out: GI; how it was run: as §1
SF-539 = test: Growth inhibition of human SF539 cells at 10 uM after 48 hrs by coulter counter analysis; details: SF-539, 48 h, read-out: GI; how it was run: as §1
LOX IMVI = test: Growth inhibition of human LOXIMVI cells at 10 uM after 48 hrs by coulter counter analysis; details: read-out: GI; how it was run: as §1
Malme-3M = test: Growth inhibition of human MALME-3M cells at 10 uM after 48 hrs by coulter counter analysis; details: read-out: GI; how it was run: as §1
MDA-MB-435 = test: Growth inhibition of human MDA-MB-435 cells at 10 uM after 48 hrs by coulter counter analysis; details: MDA-MB-435, 48 h, read-out: GI; how it was run: as §1
SK-MEL-28 = test: Growth inhibition of human SK-MEL-28 cells at 10 uM after 48 hrs by coulter counter analysis; details: SK-MEL-28, 48 h, read-out: GI; how it was run: as §1
SK-MEL-5 = test: Growth inhibition of human SK-MEL-5 cells at 10 uM after 48 hrs by coulter counter analysis; details: SK-MEL-5, 48 h, read-out: GI; how it was run: as §1
UACC-62 = test: Growth inhibition of human UACC62 cells at 10 uM after 48 hrs by coulter counter analysis; details: UACC-62, 48 h, read-out: GI; how it was run: as §2
IGROV-1 = test: Growth inhibition of human IGROV1 cells at 10 uM after 48 hrs by coulter counter analysis; details: IGROV-1, 48 h, read-out: GI; how it was run: as §1
OVCAR-4 = test: Growth inhibition of human OVCAR4 cells at 10 uM after 48 hrs by coulter counter analysis; details: OVCAR-4, 48 h, read-out: GI; how it was run: as §1
OVCAR-5 = test: Growth inhibition of human OVCAR5 cells at 10 uM after 48 hrs by coulter counter analysis; details: OVCAR-5, 48 h, read-out: GI; how it was run: as §1
OVCAR-8 = test: Growth inhibition of human OVCAR8 cells at 10 uM after 48 hrs by coulter counter analysis; details: OVCAR-8, 48 h, read-out: GI; how it was run: as §1
786-0 = test: Growth inhibition of human 786-0 cells at 10 uM after 48 hrs by coulter counter analysis; details: 786-0, 48 h, read-out: GI; how it was run: as §1
A498 = test: Growth inhibition of human A498 cells at 10 uM after 48 hrs by coulter counter analysis; details: A498, 48 h, read-out: GI; how it was run: as §1
CAKI-1 = test: Growth inhibition of human Caki1 cells at 10 uM after 48 hrs by coulter counter analysis; details: CAKI-1, 48 h, read-out: GI; how it was run: as §1
RXF 393 = test: Growth inhibition of human RXF393 cells at 10 uM after 48 hrs by coulter counter analysis; details: RXF 393, 48 h, read-out: GI; how it was run: as §1
SN12C = test: Growth inhibition of human SN12C cells at 10 uM after 48 hrs by coulter counter analysis; details: read-out: GI; how it was run: as §1
UO-31 = test: Growth inhibition of human UO31 cells at 10 uM after 48 hrs by coulter counter analysis; details: UO-31, 48 h, read-out: GI; how it was run: as §2
PC-3 = test: Growth inhibition of human PC3 cells at 10 uM after 48 hrs by coulter counter analysis; details: PC-3, 48 h, read-out: GI; how it was run: as §1
MDA-MB-231 = test: Growth inhibition of human MDA-MB-231 cells at 10 uM after 48 hrs by coulter counter analysis; details: MDA-MB-231, 48 h, read-out: GI; how it was run: as §1
[1] = Growth inhibition of human Hs 578T cells at 10 uM after 48 hrs by coulter counter analysis; details: read-out: GI; how it was run: as §1
BT-549 = test: Growth inhibition of human BT549 cells at 10 uM after 48 hrs by coulter counter analysis; details: BT-549, 48 h, read-out: GI; how it was run: as §1
T47D = test: Growth inhibition of human T47D cells at 10 uM after 48 hrs by coulter counter analysis; details: read-out: GI; how it was run: as §2
MDA-MB-468 = test: Growth inhibition of human MDA-MB-468 cells at 10 uM after 48 hrs by coulter counter analysis; details: MDA-MB-468, 48 h, read-out: GI; how it was run: as §1
CCRF-CEM = test: Growth inhibition of human CCRF-CEM cells at 10 uM after 48 hrs by coulter counter analysis; details: read-out: GI; how it was run: as §1

Row | SMILES | inhibition of growth at 10 µM (K562) [%] | inhibition of growth at 10 µM (RPMI-8226) [%] | inhibition of growth at 10 µM (HOP-62) [%] | inhibition of growth at 10 µM (NCI-H226) [%] | inhibition of growth at 10 µM (NCI-H23) [%] | inhibition of growth at 10 µM (NCI-H322M) [%] | inhibition of growth at 10 µM (HCC 2998) [%] | inhibition of growth at 10 µM (HCT-15) [%] | inhibition of growth at 10 µM (HT-29) [%] | inhibition of growth at 10 µM (SW-620) [%] | inhibition of growth at 10 µM (SF-268) [%] | inhibition of growth at 10 µM (SF-539) [%] | inhibition of growth at 10 µM (LOX IMVI) [%] | inhibition of growth at 10 µM (Malme-3M) [%] | inhibition of growth at 10 µM (MDA-MB-435) [%] | inhibition of growth at 10 µM (SK-MEL-28) [%] | inhibition of growth at 10 µM (SK-MEL-5) [%] | inhibition of growth at 10 µM (UACC-62) [%] | inhibition of growth at 10 µM (IGROV-1) [%] | inhibition of growth at 10 µM (OVCAR-4) [%] | further results
1 | CCOC(=O)c1sc(NC(=O)C(C)N2CCCCC2)nc1C (stereo not given) | < 10 | < 10 | < 10 | < 10 | < 10 | < 10 | < 10 | < 10 | < 10 | < 10 | < 10 | < 10 | < 10 | < 10 | < 10 | < 10 | < 10 | < 10 | < 10 | < 10 | inhibition of growth at 10 µM (OVCAR-5): < 10%; inhibition of growth at 10 µM (OVCAR-8): < 10%; inhibition of growth at 10 µM (786-0): < 10%; inhibition of growth at 10 µM (A498): < 10%; inhibition of growth at 10 µM (CAKI-1): 12.2%; inhibition of growth at 10 µM (RXF 393): < 10%; inhibition of growth at 10 µM (SN12C): < 10%; inhibition of growth at 10 µM (UO-31): 13.4%; inhibition of growth at 10 µM (PC-3): < 10%; inhibition of growth at 10 µM (MDA-MB-231): < 10%; inhibition of growth at 10 µM [1]: < 10%; inhibition of growth at 10 µM (BT-549): < 10%; inhibition of growth at 10 µM (T47D): < 10%; inhibition of growth at 10 µM (MDA-MB-468): < 10%; inhibition of growth at 10 µM (CCRF-CEM): < 10%
2 | CCOC(=O)c1sc(NC(=O)C(C)N2CCOCC2)nc1C (stereo not given) | < 10 | < 10 | < 10 | < 10 | < 10 | < 10 | < 10 | < 10 | < 10 | < 10 | < 10 | < 10 | < 10 | < 10 | < 10 | < 10 | < 10 | < 10 | < 10 | < 10 | inhibition of growth at 10 µM (OVCAR-5): < 10%; inhibition of growth at 10 µM (OVCAR-8): < 10%; inhibition of growth at 10 µM (786-0): < 10%; inhibition of growth at 10 µM (A498): < 10%; inhibition of growth at 10 µM (CAKI-1): < 10%; inhibition of growth at 10 µM (RXF 393): < 10%; inhibition of growth at 10 µM (SN12C): < 10%; inhibition of growth at 10 µM (UO-31): 14.2%; inhibition of growth at 10 µM (PC-3): < 10%; inhibition of growth at 10 µM (MDA-MB-231): < 10%; inhibition of growth at 10 µM [1]: < 10%; inhibition of growth at 10 µM (BT-549): < 10%; inhibition of growth at 10 µM (T47D): < 10%; inhibition of growth at 10 µM (MDA-MB-468): < 10%; inhibition of growth at 10 µM (CCRF-CEM): < 10%
